# The list is not random: actives were taken first. Their share in the collection is about 2.1%.
# aSyn UTR inh = 5' untranslated region of α-synuclein, MLPCN primary screen; alpha-synuclein 5'UTR reporter, inhibitor activity; AID 1813; inhibition, % (tested at 7.5 µM); 300,000 tested, 0.82% active; in the data active means inhibition above about 60%; inconclusive means no clear call, values can overlap the other calls;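 further: H4 neuroglioblastoma cells stably carrying SNCA 5'UTR luciferase fusion; 0% = DMSO wells and 100% = positive control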
# EBV LMP1 NFkB = Epstein-Barr LMP1 NF-kappaB reporter inhibition; LMP1-induced NF-kappaB luciferase reporter cells, luminescence; inhibition, % at 12.5 µM; 350,000 tested, 0.69% active; in the data active means inhibition above about 41%; inconclusive means no clear call, values can overlap the other calls;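 further: 0% = neutral control wells and 100% = reference inhibitor control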
# Shn3 3UTR inh = reduces Shn3 3'UTR luciferase signal in osteoblasts; inhibition, % at 12.5 µM; 360,000 tested, 0.52% active; Clone20 osteoblast Shn3 3'UTR firefly luciferase, 24 h;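 active means mean inhibition of at least 75% with every replicate also reaching 75%; inconclusive means mean inhibition at least 75% but some replicate below; inactive means mean inhibition below 75%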;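 further: 0% = median of neutral control wells and 100% = pilot-screen positive control compound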
# FN deposition inh = fibronectin deposition inhibition; AH1F fibroblasts, Alexa488-fibronectin deposition fluorescence, overnight; inhibition, % at 12.6 µM; 350,000 tested, 0.086% active; AID 743247;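 active means mean inhibition across replicates of 30% or more, regardless of how many single replicates reach that level; inconclusive means mean under 30% yet at least half of replicates reach 30%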;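 further: positive control wells lacked labelled fibronectin entirely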
#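 Assay system: AH1F fibroblasts / Quantity: 10000 cells per well / Medium: DMEM plus 2% serum, read in PBS / Reagent: labelled fibronectin 24 nM / Dosing: single dose, pinned / Times: 1 h cell attachment, overnight exposure to compound and label / Signal: fluorescence, ex 485 nm, em 525 nm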
# EWS-Fli inh = EWS/Fli transcriptional activity inhibition; A673 NR0B1-luciferase reporter, viability-normalised; AID 651661; inhibition, % at 12.6 µM; 350,000 tested, 0.67% active;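 active means mean inhibition of at least 50% after viability correction, with every replicate also passing that limit; inconclusive means mean reaches 50% but only one of two replicates passes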;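 further: firefly luciferase signal divided by Alamar Blue viability fluorescence both relative to DMSO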
# PAX8 reporter = PAX8 transcriptional activity inhibition. RMG-I TPO-luciferase reporter, SteadyGlo, 24 h. inhibition, % at 12.6 µM. 360,000 tested, 1.2% active;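 active means mean replicate inhibition at least 60% with every replicate also reaching 60%; inconclusive means only one of the two criteria is met; inactive means mean below 60% and not all replicates reaching 60%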;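 further: luciferase light reporting Pax8 driven TPO promoter activity; plate controls were median of neutral control wells for no effect and mitoxantrone controls for full effect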
# Starred values were filed as active, the others as inactive; ? = inconclusive; . = no result given; ! = not confirmed by another sample.
SMILES,aSyn UTR inh,EBV LMP1 NFkB,Shn3 3UTR inh,FN deposition inh,EWS-Fli inh,PAX8 reporter
CCOc1ccc(-c2nnc(SCC(=O)Nc3cc(C)on3)o2)cc1,29,15,25,6,65*,-62
N#C[C@H]1[C@@H](c2ccc(C#CC3CCCCC3)cc2)[C@@H](CO)N1S(=O)(=O)c1ccccc1,.,.,.,-2,30,79*
CCc1nonc1NC(=O)c1oc2ccc(F)cc2c1C,-56,42*,-38,7,-25,-80
C[C@H]1CCCCO[C@@H](CN(C)Cc2ccc(C(F)(F)F)cc2)[C@@H](C)CN([C@@H](C)CO)C(=O)c2cc(NS(=O)(=O)c3ccc(Cl)cc3)ccc2O1,.,.,.,4,0,102*
CC(C)[C@H](C)NC(=O)N(C)C[C@H]1OCc2ccccc2-c2c(n(C)c3ccccc23)C(=O)N([C@@H](C)CO)C[C@H]1C,.,.,.,1,-1,.
Nc1ccc(-c2ncc(-c3ccccc3)o2)cc1,86*,28,44,-5,65*,-33
COc1ccc(N/C(N)=N/c2nc(CSc3nnc(C)s3)cc(=O)[nH]2)cc1,4,-8,-8,24,37,16
CCOc1ccc(NC2CCN(C(C)=O)CC2)cc1,1,42*,-3,.,3,-13
COc1ccc(C(=O)c2nccc3cc(OC)c(OC)cc23)cc1OC,.,4,14,.,.,.
COCCNC(=O)CCc1nnc(Cc2ccc(-c3ccccc3)cc2)o1,7,-4,-27,-2,-3,3
CCn1cc(CN(C)S(=O)(=O)c2ccc3ccccc3c2)c(C)n1,-2,23,90*,5,.,16
CC(CCc1ccccc1)NC(=O)c1ccc(C(=O)NC(C)CCc2ccccc2)cc1 (stereo unspecified),.,6,53,12,.,81*
CC(C)(C)Nc1nc(N2CCCC2)nc(N2CCCC2)n1,68*,-39,71,.,.,.
CCN(CC)S(=O)(=O)c1cccc(NC(=O)CNc2cccc(S(=O)(=O)N3CCCC3)c2)c1,31,25,87*,-1,20,.
CSc1nnc(NC(=O)c2nc(S(=O)(=O)Cc3ccccc3)ncc2Cl)s1,-35,8,96*,-16,.,17
C[C@H](CO)N1C[C@H](C)[C@@H](CN(C)Cc2ccc(C(=O)Nc3ccccc3N)cc2)Oc2ccc(NC(=O)Cn3cnnn3)cc2C1=O,.,.,.,0,9,.
O=C(c1c[nH]c2ccccc12)C(O)C(c1ccccc1)N1CCOCC1 (stereo unspecified),-13,2,-3,.,.,.
CCN(CC)CCC(=O)N1C/C(=C/c2ccccc2)C(=O)/C(=C\c2ccccc2)C1,.,?,75,21,82*,-13
C[C@@H]1CCCCO[C@@H](CN(C)Cc2ccc(Cl)c(Cl)c2)[C@H](C)CN([C@H](C)CO)C(=O)c2cc(NC(=O)c3ccccc3)ccc2O1,.,.,.,-18,29,97*
COc1ccc2c3c(n(C)c2c1)[C@H](CO)N(C(=O)Cc1ccccn1)CC31CCN(Cc2ccccn2)CC1,.,.,.,.,5,-11
COc1cc(NC(=O)c2csc(N)n2)cc(C(=O)Nc2cccc(C(F)(F)F)c2)c1,34,-9,-13,9,61*,82*!
CC(C)NC(=O)Nc1ccc2c(c1)C(=O)N([C@H](C)CO)C[C@H](C)[C@@H](CN(C)S(=O)(=O)c1cccs1)OCCCC[C@H](C)O2,.,.,.,3,5,4
CC(C)NC(=O)N1CC(=O)N2[C@@H](CO)[C@H](c3ccc(/C=C/c4ccccc4)cc3)[C@@H]2C1,.,.,.,22,1,-12
O=C(CSc1nnc(-c2ccc(Br)cc2)o1)Nc1cccc2ccccc12,.,2,-17,.,-29,.
COc1cccc(CN2[C@H](CO)[C@H](c3ccccc3)C23CN(Cc2ccccc2OC)C3)c1,.,.,.,2,.,.
SMILES,aSyn UTR inh,EBV LMP1 NFkB,Shn3 3UTR inh,FN deposition inh,EWS-Fli inh,PAX8 reporter
O=[N+]([O-])c1ccc(Nc2ccc(N3CCOCC3)cc2)c([N+](=O)[O-])c1,-16,7,-52,.,11,90*
O=C(NCC[C@@H]1CC[C@H](NC(=O)C2CCCC2)[C@@H](CO)O1)c1ccc(F)cc1,.,.,.,.,8,-1
COCC(=O)N(C)C[C@H]1Oc2ncc(C#C[C@H](C)O)cc2C(=O)N([C@@H](C)CO)C[C@@H]1C,.,.,.,1,-5,.
CCOc1ccc(-n2c(C)cc(C(=O)CCl)c2C)cc1,111*,5,77,14,47,17
O=C(N/N=C\c1c(O)ccc2ccccc12)c1ccc(O)cc1,75*,35,91*,10,-13,?
COc1cc(CC(=O)OCC(=O)c2ccc3c(c2)OCCO3)cc(OC)c1OC,100*,2,18,.,.,.
C[C@H]1CC=CC[C@H](c2ccc3c(c2)OCO3)NC(=O)[C@H](C)N(C)C(=O)c2ccccc2O1 (mixture of isomers),.,.,.,6,.,.
CO[C@@H]1CN(C)C(=O)c2cc(NC(=O)c3ccc(-c4ccccc4)cc3)ccc2OC[C@H](C)NC[C@H]1C,.,.,.,0,54*,84*
C[C@@H]1CCCCO[C@@H](CN(C)Cc2ccc3c(c2)OCO3)[C@@H](C)CN([C@@H](C)CO)C(=O)c2cc(NC(=O)Nc3ccc(C(F)(F)F)cc3)ccc2O1,.,.,.,2,4,77*
COCCOC(=O)c1[nH]c2c(c1C)C(=O)CC(c1ccccc1)C2 (stereo unspecified),78*,0,40,.,.,.
Cc1ccc(C(=O)OCC(=O)NCc2ccco2)cc1,15,-1,4,4,.,.
Cc1noc(C)c1S(=O)(=O)Nc1ccc2c(c1)C(=O)N([C@H](C)CO)C[C@H](C)[C@@H](CN(C)Cc1ccccc1)O2,.,.,.,.,-5,-7
C[C@@H]1CCCCO[C@@H](CN(C)S(=O)(=O)c2ccc(F)cc2)[C@H](C)CN([C@@H](C)CO)C(=O)c2cc(NC(=O)c3ccccc3)ccc2O1,.,.,.,-5,2,9
COc1cccc(S(=O)(=O)N2C[C@@H]3N[C@H](C2)C3c2ccc(-c3ccc(C(=O)N(C)C)cc3)cc2)c1 (stereo partly specified),.,.,.,5,9,4
CC(=O)N(C)C[C@H]1Oc2ncc(C#Cc3cccnc3)cc2C(=O)N([C@@H](C)CO)C[C@@H]1C,.,.,.,-7,10,.
Cc1ccc(S(=O)(=O)N(C)C[C@H]2Oc3ccc(NC(=O)CCC(F)(F)F)cc3CC(=O)N([C@@H](C)CO)C[C@@H]2C)cc1,.,.,.,.,4,-17
COc1cccc(-c2cc(=O)c3cc(NC(=O)c4ccccc4)ccc3[nH]2)c1,82*,1,11,20,37,52
COc1cc(OC)c2ccc(=O)oc2c1C(CC(=O)N1CCOCC1)c1ccc(N(C)C)cc1 (stereo unspecified),-3,-1,-9,31*,3,-5
Cc1nc(SCC(=O)NNC(=O)c2ccc(F)cc2)c2ccccc2n1,.,4,6,-3,13,15
O=C(/C=C/c1ccccc1)NC(=S)NNC(=O)c1cnccn1,87*,30,57,3,23,31
CCCNC(=O)N1CCC2(CC1)CN(S(C)(=O)=O)[C@H](CO)c1c2c2ccc(OC)cc2n1C,.,.,.,.,3,8
O=C(N/N=C/c1c[nH]c2ccccc12)c1cc(-c2ccc(-c3ccccc3)cc2)n[nH]1,-146,3,-28,0,.,.
CCCCCOc1ccc(Br)cc1/C(C)=N/NC1=NCCN1,88*,-4,?,-1,.,81*

# Assay outcomes deposited in PubChem by Broad Institute.
